Shown are actives, neighbours in structure and some others; about 1.3% of the full set was active somewhere.
proCasp3 act: activators of human procaspase-3 D3A mutant, primary screen, biochemical, absorbance, PC-3 D3A mutant, single concentration | Caspase-3 (Homo sapiens), P42574 | recombinant procaspase-3 D3A, Ac-DEVD-pNA absorbance 405 nm | activation, % at 8.5 µM | actives 0.11% (n = 330,000);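 active means activation above the mean of all tested compounds plus 3 SD, cut at about 21% in these data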;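 further: 0% = DMSO alone and 100% = DMSO wells spiked with extra 5 µM PC-3 D3A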
Target sequence (P42574 whole entry D9A/D28A/D175A): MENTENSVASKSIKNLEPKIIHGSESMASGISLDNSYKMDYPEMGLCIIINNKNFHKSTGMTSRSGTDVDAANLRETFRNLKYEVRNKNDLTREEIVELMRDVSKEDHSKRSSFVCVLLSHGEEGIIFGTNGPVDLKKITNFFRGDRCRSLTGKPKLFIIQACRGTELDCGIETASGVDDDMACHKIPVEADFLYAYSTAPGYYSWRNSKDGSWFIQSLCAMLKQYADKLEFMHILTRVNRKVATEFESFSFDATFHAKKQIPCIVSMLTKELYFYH
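Assay system – Procaspase-3 D3A mutant, all three cleavage aspartates alanine · Controls – DMSO-only low control, 5 µM PC-3 D3A high control · Schedule – 1 h compound preincubation, 2 h substrate hydrolysis at 25 °C · Signal – 405 nm absorbance of p-nitroaniline, reads at 0 and 120 min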
CHT PAM: CHT positive allosteric modulators, primary screen, cell-based, membrane potential dye, choline EC20 | High affinity choline transporter 1 (Homo sapiens), Q9GZV3 | CHT-expressing cells; active compounds read high; LV-AA mutant CHT in HEK293 cells | B-score at 10 µM | actives 0.49% (n = 310,000) | AID 488977, 2010;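 active means initial fluorescence not abnormally high and integrated response B-score, plate-corrected, over 3 SD above library mean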
procasp7 counter: procaspase-7 activators, primary screen, counter-screen for procaspase-3 activator project, biochemical, absorbance, HTS, human; activation, % at 8.5 µM; Caspase-7 (Homo sapiens), P55210; actives 0.093% (n = 330,000); AID 463210, 2010; recombinant procaspase-7, Ac-DEVD-pNA absorbance 405 nm; D23A/D198A/D206A triple mutant, cannot self-cleave; scale: DMSO 0, 5 µM enzyme 100;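 active means percent activation above the screen-wide mean plus 3 SD, cut at about 25% in these data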
Target sequence (P55210 whole entry D23A/D198A/D206A): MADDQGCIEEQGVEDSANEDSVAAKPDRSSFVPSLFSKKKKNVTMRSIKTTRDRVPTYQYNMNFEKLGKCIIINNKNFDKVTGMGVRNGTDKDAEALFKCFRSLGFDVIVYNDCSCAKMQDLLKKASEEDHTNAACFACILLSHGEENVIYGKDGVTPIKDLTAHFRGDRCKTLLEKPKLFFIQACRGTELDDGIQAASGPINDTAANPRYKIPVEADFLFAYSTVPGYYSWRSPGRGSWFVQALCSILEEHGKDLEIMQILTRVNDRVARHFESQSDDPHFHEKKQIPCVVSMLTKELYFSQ
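Assay system – Uncleavable procaspase-7 mutant enzyme · Quantity – 2 µM procaspase-7 mutant as dispensed · Times – 1 h preincubation, 2 h reaction · Dosing – single nominal 8.5 µM compound dose, 0.8% DMSO final · Buffer or medium – Zinc-free 50 mM HEPES buffer, pH 7.4, with NaCl and Triton X-100 · Detection – Epi-absorbance of released pNA at 405 nm, two timepoints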
CHT inh: inhibitors of human choline transporter CHT. AID 488975, 2010. B-score at 10 µM. CHT-expressing cells, membrane potential dye, choline response; active compounds read low. actives 0.86% (n = 310,000);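 active means B-score over 3 SD under the library average, and starting fluorescence ratio not unusually high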;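 further: choline stimulus applied at its EC90 after an EC20 pre-addition; B-score computed on integrated fluorescence ratio after choline addition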
CHT inh conf: CHT inhibitors, confirmation, cell-based, membrane potential dye, duplicate; shares compounds with CHT inh; CHT-expressing cells, choline membrane potential dye; LV-to-AA substituted CHT, HEK293 cells; CHT activity remaining % of control (active compounds read low), % at 10 µM; actives 70% (n = 2,400);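 active means choline transporter activity left, mean of duplicates at 10 µM, below buffer-only control mean minus 3 SD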;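 further: depolarization triggered by choline at its EC90 following an EC20 pre-addition; 0% = hemicholinium-3 full block and 100% = buffer-only control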
HEK293 CHT ctr: membrane potential effects in parental HEK293, counter-screen for CHT inhibitor project, cell-based, membrane potential dye. shares compounds with CHT inh. choline response; active = decrease or increase beyond buffer ±3SD. membrane potential ratio readout (active if shifted either direction beyond buffer ±3SD; no single direction) at 10 µM. actives 4% (n = 2,400). AID 493222, 2011;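 further: parental cells lack the transporter so any hit is non-specific; ratio is peak minus trough fluorescence over baseline after EC90 choline challenge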
Numbers without * were called inactive; i = inactive; · = not tested or not shown.

SMILES	proCasp3 act	CHT PAM	procasp7 counter	CHT inh	CHT inh conf	HEK293 CHT ctr
Cc1cc(C)cc(NC(=O)CCCCCN2C(=O)[C@@H]3Cc4ccccc4CN3C2=O)c1	5	i	4	i	·	·
COc1ccnc(N2CCN(c3ccccc3)CC2)c1C#N	2	i	-4	-8.3*	i	i
Cc1ccc(S(=O)(=O)N2[C@@H](c3ccc(Cl)cc3)C(C(=O)O)=CC[C@H]2c2ccc(Cl)cc2)cc1	1	i	3	-5.7*	62%*	i
Oc1cccc(-n2nnnc2SCc2ccccc2F)c1	8	i	-7	-6.3*	57%*	i
Cc1ccc(-n2ncc3c(=O)n(CC(=O)N4CCN(C(=O)c5ccco5)CC4)cnc32)cc1	4	·	-1	·	·	·
CC(C)=CCC[C@](C)(O[C@@H]1O[C@H](CO[C@@H]2OC[C@@H](O)[C@H](O)[C@H]2O)[C@@H](O)[C@H](O)[C@H]1O)C1CC[C@]2(C)C1[C@H](O)CC1[C@@]3(C)CC[C@H](O[C@@H]4O[C@H](CO)[C@@H](O)[C@H](O)[C@H]4O)C(C)(C)C3CC[C@]12C (stereo not given in full)	-2	·	7	·	·	·
COc1ccc(C(=O)N[C@H]2CCCCNC2=O)cc1OC1CCN(C(C)C)CC1	4	i	6	-9.2*	34%*	i
Cc1c(Cl)cnc(NC(=O)CSc2n[nH]c(N)n2)c1Cl	3	·	1	·	·	·
CN(C)c1nc2c(c(=O)[nH]c(=O)n2C)n1CCCc1ccccc1	2	i	4	i	·	·
O=C(NNC(=S)Nc1ccc(Cl)cc1)c1ccccc1OC(F)F	4	i	-2	-5.4*	44%*	i
CCCCN(C(=O)COC(=O)c1ccccc1)c1c(N)n(CCC)c(=O)[nH]c1=O	-4	·	15	·	·	·
CCOC(=O)c1ccc(NC(=O)c2ccccc2[N+](=O)[O-])cc1	-5	i	0	i	·	·
Cn1c(=O)c(=O)n(C)c2cc(N3CCOCC3)c(NS(=O)(=O)c3ccc([N+](=O)[O-])cc3)cc21	-4	i	-33	i	·	·
Cc1cccc(OCCCn2c(CCNC(=O)C(C)C)nc3ccccc32)c1	-5	i	1	-5.1*	i	i
COc1ccc(-c2nc(CN3CCN(c4ncnc5ccccc45)CC3)c(C)o2)c(OC)c1	7	i	-1	-5.1*	52%*	i
Cc1cccc(N2CCN(C(=O)CCn3c(=O)[nH]c4ccsc4c3=O)CC2C)c1 (stereo not given)	3	i	-5	i	·	·
COc1ccc(Br)cc1C(=O)NC(=S)Nc1ccc(Cl)c(C(=O)O)c1	-3	i	-18	i	58%*	i
O=C(Cn1nc(C(F)(F)F)cc1C1CC1)NCc1ccccc1F	15	i	-1	-5.8*	65%*	i
COc1ccc(/C=C/C(=O)NCCCN2CCCC2)cc1	-8	i	-2	i	·	·
COCCNC(=O)/C(C#N)=C/c1c(N2CCN(c3ccccc3)CC2)nc2ccccn2c1=O	-3	i	-3	i	·	·
Cc1cccn2c(=O)c3cc(C(=O)NC4CCCCCC4)sc3nc12	12	i	6	i	·	·
COCC(=O)NC1CCN(S(=O)(=O)c2cccc(C(C)=O)c2)CC1	-5	i	0	-5.1*	i	i
CN(C)c1ccc(C(C(=O)NCc2ccccc2)N(Cc2ccco2)C(=O)c2snc(C(N)=O)c2N)cc1 (stereo not given)	-5	i	0	i	·	·
CCN(CCn1cccn1)C(=O)c1cc(COc2c(F)cccc2F)on1	-2	i	4	-5.5*	i	i
CC(NC(=O)/C(C#N)=C/c1ccc([N+](=O)[O-])o1)c1ccccc1 (stereo not given)	-11	i	-20	-5.3*	62%*	i
SMILES	proCasp3 act	CHT PAM	procasp7 counter	CHT inh	CHT inh conf	HEK293 CHT ctr
CCOCCCn1c(=O)c2ccccc2n2c(=S)[nH]nc12	-16	i	-29	i	·	·
CC(C)CNS(=O)(=O)c1ccc(CCC(=O)N2CCN(Cc3ccc4c(c3)OCO4)CC2)cc1	6	i	10	-5.6*	62%*	i
N#CCSc1nc2sccc2c(=O)n1-c1ccccc1	-5	i	-10	-5.5*	i	i
CCn1c(=O)cc(SCC(=O)Nc2ccc(OC)c(OC)c2)c2ccccc21	8	i	-32	-6*	i	i
O=C(CSc1nnc(CNC(=O)c2ccco2)o1)Nc1ccc(F)cc1	-1	i	-7	i	·	·
O=C(CCCO)c1ccc2c(c1)OCCO2	9	i	5	i	·	·
O=C(Nc1nccs1)C1CCN(S(=O)(=O)c2c(Cl)cccc2Cl)CC1	-3	i	14	-5.9*	i	i
CCC(=Nc1ccccc1O)C1=C(O)CC(c2ccccc2)CC1=O (stereo not given)	2	i	-2	i	·	·
CC1(C(=O)N2CCC(CC3CC(c4ccc(Cl)cc4)=NO3)(C(=O)NCC3CCCCC3)CC2)CC1 (stereo not given)	2	i	4	-5.2*	71%*	i
COc1ccc(Cl)cc1NC(=O)C1CCCN(c2ncnc3c2nc2n3CCCCC2)C1 (stereo not given)	12	i	5	-5.2*	57%*	i
COCCNC(=O)c1cc(-c2ccccc2OC)on1	-2	i	-2	-7.4*	i	i
Cc1ccc(NC(=S)NNC(=O)c2ccccc2O)c(C)c1	-7	i	-8	-8.2*	i	i
O=C(c1ccncc1)c1ccc(N2CCN(C3CC(=O)N(Cc4cccs4)C3=O)CC2)cc1 (stereo not given)	-3	i	-6	-5.6*	i	i
CCC(C)NCCOCCOc1ccccc1-c1ccccc1 (stereo not given)	-1	i	-1	-5.8*	48%*	-15*
O=C(Nc1ccncc1)C1CCN(S(=O)(=O)c2ccc(Cl)c(C(F)(F)F)c2)CC1	1	·	2	·	·	·
CCN(CC)S(=O)(=O)c1ccc2c(c1)c(=O)c(C(=O)NCCN(C)CCc1ccccc1)cn2C	6	i	-1	i	·	·
COc1ccc(CN(C)C(=O)c2sccc2-c2ccccc2)c(OC)c1	3	i	1	i	·	·
